Laboratory results as given in ChEMBL document CHEMBL4007410, “Fluorinated Chaperone-β-Cyclodextrin Formulations for β-Glucocerebrosidase Activity Enhancement in Neuronopathic Gaucher Disease” (J Med Chem, 2017).
Calls of active or inactive are those of the source. The calls are words filed in the database; no cut-off is given here.

Species on record: Homo sapiens
Test: Inhibition of human lysosomal beta-hexosaminidase assessed as formation of 4-methylumbelliferone from 4-methylumbelliferyl N-acetyl-beta-D-glucosaminide up to 200 uM by luminescence spectrophotometry
In short: (§1)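 Cells were scraped into ice-cold water (10⁶ cells/mL), sonicated and centrifuged, and protein was quantified. Lysate in 0.1% Triton X-100 was incubated at 37 °C with the matching 4-MU-conjugated glycoside in 0.1 M citrate, pH 4.5, with increasing chaperone or βCD-complex concentrations up to 200 μM. Reactions were stopped with glycine-NaOH, pH 10.7, and read at ex 340/em 460 nm.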

| inhibition | SMILES |
| --- | --- |
| inactive | O=C(CCC(F)(F)C(F)(F)C(F)(F)C(F)(F)F)NCCCCCCCCCNC(=S)N1[C@@H]2CO[C@H]1[C@H](O)[C@@H](O)[C@@H]2O |
| inactive | O=C(CCC(F)(F)C(F)(F)C(F)(F)C(F)(F)C(F)(F)C(F)(F)F)NCCCCCCCCCNC(=S)N1[C@@H]2CO[C@H]1[C@H](O)[C@@H](O)[C@@H]2O |
| inactive | O=C(CCC(F)(F)C(F)(F)C(F)(F)C(F)(F)F)NCCCCNC(=S)N1[C@@H]2CO[C@H]1[C@H](O)[C@@H](O)[C@@H]2O |
| inactive | O=C(CCC(F)(F)C(F)(F)C(F)(F)C(F)(F)C(F)(F)C(F)(F)F)NCCCCNC(=S)N1[C@@H]2CO[C@H]1[C@H](O)[C@@H](O)[C@@H]2O |

Target: T1, Beta-mannosidase (Homo sapiens) (UniProt O00462)
T1 sequence (whole entry): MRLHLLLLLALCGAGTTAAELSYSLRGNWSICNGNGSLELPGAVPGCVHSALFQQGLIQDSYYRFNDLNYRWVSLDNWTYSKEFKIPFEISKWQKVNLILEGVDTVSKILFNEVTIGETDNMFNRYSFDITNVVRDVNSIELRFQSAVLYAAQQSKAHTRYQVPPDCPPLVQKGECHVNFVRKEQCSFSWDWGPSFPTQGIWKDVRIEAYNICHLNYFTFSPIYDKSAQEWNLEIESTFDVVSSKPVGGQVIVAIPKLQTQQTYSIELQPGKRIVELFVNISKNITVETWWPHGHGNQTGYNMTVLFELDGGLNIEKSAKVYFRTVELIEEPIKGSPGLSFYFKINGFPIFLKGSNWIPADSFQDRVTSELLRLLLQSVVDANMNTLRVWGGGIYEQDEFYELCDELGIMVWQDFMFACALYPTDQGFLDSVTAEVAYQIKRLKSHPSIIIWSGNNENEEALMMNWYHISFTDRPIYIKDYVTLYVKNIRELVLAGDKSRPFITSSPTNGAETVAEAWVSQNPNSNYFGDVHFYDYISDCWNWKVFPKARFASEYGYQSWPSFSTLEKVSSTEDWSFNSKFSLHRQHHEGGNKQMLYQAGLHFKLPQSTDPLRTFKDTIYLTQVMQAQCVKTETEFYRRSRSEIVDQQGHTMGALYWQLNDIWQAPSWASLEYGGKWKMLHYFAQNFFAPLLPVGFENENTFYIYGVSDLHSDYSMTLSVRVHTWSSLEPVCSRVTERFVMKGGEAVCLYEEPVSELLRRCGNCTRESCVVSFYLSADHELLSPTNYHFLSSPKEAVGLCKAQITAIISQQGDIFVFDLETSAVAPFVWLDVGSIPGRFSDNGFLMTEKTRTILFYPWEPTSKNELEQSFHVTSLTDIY
Test: Inhibition of human lysosomal beta-mannosidase assessed as formation of 4-methylumbelliferone from 4-methylumbelliferyl […] up to 200 uM in presence of beta-cyclodextrin by luminescence spectrophotometry
In short: as §1

| inhibition | SMILES |
| --- | --- |
| Active | O=C(CCC(F)(F)C(F)(F)C(F)(F)C(F)(F)F)NCCCCCCCCCNC(=S)N1[C@@H]2CO[C@H]1[C@H](O)[C@@H](O)[C@@H]2O |
| Active | O=C(CCC(F)(F)C(F)(F)C(F)(F)C(F)(F)C(F)(F)C(F)(F)F)NCCCCCCCCCNC(=S)N1[C@@H]2CO[C@H]1[C@H](O)[C@@H](O)[C@@H]2O |
| Active | O=C(CCC(F)(F)C(F)(F)C(F)(F)C(F)(F)F)NCCCCNC(=S)N1[C@@H]2CO[C@H]1[C@H](O)[C@@H](O)[C@@H]2O |
| Active | O=C(CCC(F)(F)C(F)(F)C(F)(F)C(F)(F)C(F)(F)C(F)(F)F)NCCCCNC(=S)N1[C@@H]2CO[C@H]1[C@H](O)[C@@H](O)[C@@H]2O |

Tested on: Saccharomyces cerevisiae
Test: Inhibition of yeast isomaltase at 2 mM using beta-D-glycopyranoside after 10 to 30 mins in presence of beta-cyclodextrin by spectrophotometry
In short: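 Commercial glycosidases were assayed with o-nitrophenyl (E. coli β-galactosidase) or p-nitrophenyl glycoside substrate near KM. Buffer was phosphate, or phosphate-citrate for mannosidases and amyloglucosidase, at each enzyme's optimal pH. Enzyme was added last. Incubation ran 10-30 min at 37 °C (55 °C for amyloglucosidase), then was quenched with 1 M Na2CO3 and read at A405. Free compounds were tested up to 1 mM; 1:1 βCD complexes up to 2 mM.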

| inhibition | SMILES |
| --- | --- |
| inactive | O=C(CCC(F)(F)C(F)(F)C(F)(F)C(F)(F)F)NCCCCCCCCCNC(=S)N1[C@@H]2CO[C@H]1[C@H](O)[C@@H](O)[C@@H]2O |
| inactive | O=C(CCC(F)(F)C(F)(F)C(F)(F)C(F)(F)C(F)(F)C(F)(F)F)NCCCCCCCCCNC(=S)N1[C@@H]2CO[C@H]1[C@H](O)[C@@H](O)[C@@H]2O |
| inactive | O=C(CCC(F)(F)C(F)(F)C(F)(F)C(F)(F)F)NCCCCNC(=S)N1[C@@H]2CO[C@H]1[C@H](O)[C@@H](O)[C@@H]2O |
| inactive | O=C(CCC(F)(F)C(F)(F)C(F)(F)C(F)(F)C(F)(F)C(F)(F)F)NCCCCNC(=S)N1[C@@H]2CO[C@H]1[C@H](O)[C@@H](O)[C@@H]2O |

Species on record: Homo sapiens
Test: Inhibition of human lysosomal beta-hexosaminidase assessed as formation of 4-methylumbelliferone from 4-methylumbelliferyl N-acetyl-beta-D-glucosaminide up to 200 uM in presence of beta-cyclodextrin by luminescence spectrophotometry
In short: as §1

| inhibition | SMILES |
| --- | --- |
| Active | O=C(CCC(F)(F)C(F)(F)C(F)(F)C(F)(F)F)NCCCCCCCCCNC(=S)N1[C@@H]2CO[C@H]1[C@H](O)[C@@H](O)[C@@H]2O |
| Active | O=C(CCC(F)(F)C(F)(F)C(F)(F)C(F)(F)C(F)(F)C(F)(F)F)NCCCCCCCCCNC(=S)N1[C@@H]2CO[C@H]1[C@H](O)[C@@H](O)[C@@H]2O |
| Active | O=C(CCC(F)(F)C(F)(F)C(F)(F)C(F)(F)F)NCCCCNC(=S)N1[C@@H]2CO[C@H]1[C@H](O)[C@@H](O)[C@@H]2O |
| Active | O=C(CCC(F)(F)C(F)(F)C(F)(F)C(F)(F)C(F)(F)C(F)(F)F)NCCCCNC(=S)N1[C@@H]2CO[C@H]1[C@H](O)[C@@H](O)[C@@H]2O |

Species on record: Homo sapiens
Test: Chaperone activity assessed as enhancement of GCase N370S/84GG mutant enzyme in fibroblasts derived from type 1 gaucher disease patient […] prior to addition of 4-methylumbelliferyl beta-D-glucopyranoside as substrate in presence of beta-cyclodextrin by luminescence spectrophotometry relative to control

| fold change (FC) | SMILES |
| --- | --- |
| 1.5 to 1.7 | O=C(CCC(F)(F)C(F)(F)C(F)(F)C(F)(F)F)NCCCCCCCCCNC(=S)N1[C@@H]2CO[C@H]1[C@H](O)[C@@H](O)[C@@H]2O |
| 1.5 to 1.7 | O=C(CCC(F)(F)C(F)(F)C(F)(F)C(F)(F)C(F)(F)C(F)(F)F)NCCCCCCCCCNC(=S)N1[C@@H]2CO[C@H]1[C@H](O)[C@@H](O)[C@@H]2O |
| 1.5 to 1.7 | O=C(CCC(F)(F)C(F)(F)C(F)(F)C(F)(F)F)NCCCCNC(=S)N1[C@@H]2CO[C@H]1[C@H](O)[C@@H](O)[C@@H]2O |

Target: T2, Beta-galactosidase (Homo sapiens) (UniProt P16278)
T2 sequence (whole entry): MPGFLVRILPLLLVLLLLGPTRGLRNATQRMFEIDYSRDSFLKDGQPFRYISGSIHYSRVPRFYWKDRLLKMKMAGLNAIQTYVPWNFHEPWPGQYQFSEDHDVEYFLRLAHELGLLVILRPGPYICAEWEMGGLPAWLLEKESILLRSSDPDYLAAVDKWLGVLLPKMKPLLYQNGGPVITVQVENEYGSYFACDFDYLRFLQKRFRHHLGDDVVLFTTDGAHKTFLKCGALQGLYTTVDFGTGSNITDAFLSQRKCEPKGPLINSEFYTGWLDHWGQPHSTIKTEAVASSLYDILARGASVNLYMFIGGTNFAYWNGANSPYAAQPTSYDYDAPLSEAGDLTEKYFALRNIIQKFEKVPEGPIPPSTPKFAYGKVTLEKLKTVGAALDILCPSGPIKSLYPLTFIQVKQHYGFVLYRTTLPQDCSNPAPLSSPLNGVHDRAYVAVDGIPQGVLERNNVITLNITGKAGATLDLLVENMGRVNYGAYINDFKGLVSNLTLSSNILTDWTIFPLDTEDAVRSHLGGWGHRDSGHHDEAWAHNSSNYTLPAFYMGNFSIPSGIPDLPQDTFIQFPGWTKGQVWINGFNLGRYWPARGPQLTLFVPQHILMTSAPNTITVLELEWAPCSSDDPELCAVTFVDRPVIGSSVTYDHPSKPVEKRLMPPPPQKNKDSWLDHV
Test: Inhibition of human lysosomal beta-galactosidase assessed as formation of 4-methylumbelliferone from 4-methylumbelliferyl beta-D-galactopyranoside up to 200 uM by luminescence spectrophotometry
In short: as §1

| inhibition | SMILES |
| --- | --- |
| inactive | O=C(CCC(F)(F)C(F)(F)C(F)(F)C(F)(F)F)NCCCCCCCCCNC(=S)N1[C@@H]2CO[C@H]1[C@H](O)[C@@H](O)[C@@H]2O |
| inactive | O=C(CCC(F)(F)C(F)(F)C(F)(F)C(F)(F)C(F)(F)C(F)(F)F)NCCCCCCCCCNC(=S)N1[C@@H]2CO[C@H]1[C@H](O)[C@@H](O)[C@@H]2O |
| inactive | O=C(CCC(F)(F)C(F)(F)C(F)(F)C(F)(F)F)NCCCCNC(=S)N1[C@@H]2CO[C@H]1[C@H](O)[C@@H](O)[C@@H]2O |
| inactive | O=C(CCC(F)(F)C(F)(F)C(F)(F)C(F)(F)C(F)(F)C(F)(F)F)NCCCCNC(=S)N1[C@@H]2CO[C@H]1[C@H](O)[C@@H](O)[C@@H]2O |

Target: not listed separately
Test: Competitive inhibition of bovine liver beta-glucosidase assessed as formation of 4-methylumbelliferone from 4-methylumbelliferyl […] by Lineweaver-Burk Plot analysis
Parameters: species or system Bos taurus

| Ki [nM] | SMILES |
| --- | --- |
| 340 | O=C(CCC(F)(F)C(F)(F)C(F)(F)C(F)(F)F)NCCCCCCCCCNC(=S)N1[C@@H]2CO[C@H]1[C@H](O)[C@@H](O)[C@@H]2O |
| 330 | O=C(CCC(F)(F)C(F)(F)C(F)(F)C(F)(F)C(F)(F)C(F)(F)F)NCCCCCCCCCNC(=S)N1[C@@H]2CO[C@H]1[C@H](O)[C@@H](O)[C@@H]2O |
| 6400 | O=C(CCC(F)(F)C(F)(F)C(F)(F)C(F)(F)F)NCCCCNC(=S)N1[C@@H]2CO[C@H]1[C@H](O)[C@@H](O)[C@@H]2O |
| 1100 | O=C(CCC(F)(F)C(F)(F)C(F)(F)C(F)(F)C(F)(F)C(F)(F)F)NCCCCNC(=S)N1[C@@H]2CO[C@H]1[C@H](O)[C@@H](O)[C@@H]2O |

Tested on: not listed separately
Test: Critical micellar concentration of the compound measured after 1 hr by pyrene fluorescence excitation spectral analysis
In short: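 Pyrene fluorescence method: pyrene at 0.6 μM final in water, iminosugar from 1180 to 4.3·10⁻³ μM, equilibrated 1 h at 37 °C. Emission was read at 375 nm. The I339/I335 excitation intensity ratio tracked the band shift, giving the CMC.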

| SMILES | CMC [µM] |
| --- | --- |
| O=C(CCC(F)(F)C(F)(F)C(F)(F)C(F)(F)F)NCCCCCCCCCNC(=S)N1[C@@H]2CO[C@H]1[C@H](O)[C@@H](O)[C@@H]2O | 37.5 |
| O=C(CCC(F)(F)C(F)(F)C(F)(F)C(F)(F)C(F)(F)C(F)(F)F)NCCCCCCCCCNC(=S)N1[C@@H]2CO[C@H]1[C@H](O)[C@@H](O)[C@@H]2O | 15 |
| O=C(CCC(F)(F)C(F)(F)C(F)(F)C(F)(F)F)NCCCCNC(=S)N1[C@@H]2CO[C@H]1[C@H](O)[C@@H](O)[C@@H]2O | 393 |
| O=C(CCC(F)(F)C(F)(F)C(F)(F)C(F)(F)C(F)(F)C(F)(F)F)NCCCCNC(=S)N1[C@@H]2CO[C@H]1[C@H](O)[C@@H](O)[C@@H]2O | 31.6 |

Target: not listed separately
Test: Competitive inhibition of bovine liver beta-glucosidase assessed as formation of 4-methylumbelliferone from 4-methylumbelliferyl […] in presence of beta-cyclodextrin by Lineweaver-Burk Plot analysis
Parameters: species or system Bos taurus

| Ki [nM] | SMILES |
| --- | --- |
| 260 | O=C(CCC(F)(F)C(F)(F)C(F)(F)C(F)(F)F)NCCCCCCCCCNC(=S)N1[C@@H]2CO[C@H]1[C@H](O)[C@@H](O)[C@@H]2O |
| 2500 | O=C(CCC(F)(F)C(F)(F)C(F)(F)C(F)(F)C(F)(F)C(F)(F)F)NCCCCCCCCCNC(=S)N1[C@@H]2CO[C@H]1[C@H](O)[C@@H](O)[C@@H]2O |
| 1300 | O=C(CCC(F)(F)C(F)(F)C(F)(F)C(F)(F)F)NCCCCNC(=S)N1[C@@H]2CO[C@H]1[C@H](O)[C@@H](O)[C@@H]2O |
| 130 | O=C(CCC(F)(F)C(F)(F)C(F)(F)C(F)(F)C(F)(F)C(F)(F)F)NCCCCNC(=S)N1[C@@H]2CO[C@H]1[C@H](O)[C@@H](O)[C@@H]2O |
